# Laboratory results: ChEMBL document CHEMBL1158184, “Synthesis and anti-CVB 3 evaluation of substituted 5-nitro-2-phenoxybenzonitriles” (Bioorg Med Chem Lett, 2008)
# What was measured:
# Coxsackievirus B3 = test: Antiviral activity against Coxsackievirus B3 assessed as reduction of virus-induced cytopathogenicity after 3 days by MTS assay; format: functional, organism-based; settings: Enterovirus B, 72 h
# Summary of the method: (§1)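 MTS-based CPE reduction assay. Confluent cell monolayers were infected with 100 CCID50 of virus and left 2 h at 37 °C for adsorption, then the inoculum was removed and serial compound dilutions were added. MTS/PMS was added for 2 h and OD was read at 498 nm. EC50 was derived from %CPE relative to uninfected and infected untreated controls.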
# Echovirus E11 = test: Antiviral activity against Echovirus 11 in human MRC5 cells; format: functional; summary of the method: as §1
# Echovirus E9 = test: Antiviral activity against Echovirus 9 in human MRC5 cells; format: functional; summary of the method: as §1
# enterovirus D68 = test: Antiviral activity against Enterovirus 68 in human MRC5 cells; format: functional; summary of the method: as §1
# Coxsackievirus B1 = test: Antiviral activity against Coxsackievirus B1 in african green monkey Vero cells; format: functional; summary of the method: as §1
# Coxsackievirus B6 = test: Antiviral activity against Coxsackievirus B6 in african green monkey Vero cells; format: functional; summary of the method: as §1
# Coxsackievirus A24 = test: Antiviral activity against Coxsackievirus A24 in human MRC5 cells; format: functional
# Summary of the method: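 MTS-based CPE-reduction assay. Confluent monolayers were infected with 100 CCID50 of virus and adsorbed for 2 h at 37 °C; virus was then removed and serial compound dilutions added. Cultures were incubated 3 days at 37 °C until complete CPE in the untreated virus control. After MTS/PMS for 2 h, OD was read at 498 nm, %CPE calculated against uninfected and infected-untreated controls, and EC50 derived.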
# Coxsackievirus B2 = test: Antiviral activity against Coxsackievirus B2 in african green monkey Vero cells; format: functional; summary of the method: as §1
# Coxsackievirus B4 = test: Antiviral activity against Coxsackievirus B4 in african green monkey Vero cells; format: functional; summary of the method: as §1
# Coxsackievirus B5 = test: Antiviral activity against Coxsackievirus B5 in african green monkey Vero cells; format: functional; summary of the method: as §1
structure (smiles),measurement,setting,value
N#Cc1cc([N+](=O)[O-])ccc1Oc1cccc([N+](=O)[O-])c1,IC50,Coxsackievirus B3,38 µM
COc1cccc(Oc2ccc([N+](=O)[O-])cc2C#N)c1,IC50,Coxsackievirus B3,12 µM
N#Cc1cc([N+](=O)[O-])ccc1Oc1ccc(Br)cc1,IC50,Coxsackievirus B3,5.7 µM
N#Cc1cc([N+](=O)[O-])ccc1Oc1cc(Cl)ccc1Cl,Activity,Echovirus E11,>323 µM
same,Activity,Echovirus E9,>323 µM
same,Activity,enterovirus D68,>323 µM
same,IC50,Coxsackievirus B3,3.8 µM
CS(=O)(=O)c1ccc(Oc2ccc([N+](=O)[O-])cc2C#N)cc1,IC50,Coxsackievirus B3,174 µM
N#Cc1cc([N+](=O)[O-])ccc1Oc1ccc(Cl)cc1Cl,IC50,Coxsackievirus B3,13 µM
Cc1cc(Oc2ccc([N+](=O)[O-])cc2C#N)ccc1Br,IC50,Coxsackievirus B3,2.6 µM
N#Cc1ccc(Oc2ccc([N+](=O)[O-])cc2C#N)c(Cl)c1,IC50,Coxsackievirus B3,7.3 µM
N#Cc1cc([N+](=O)[O-])ccc1Oc1cccc(N)c1,IC50,Coxsackievirus B3,241 µM
N#Cc1cc([N+](=O)[O-])ccc1Oc1cccc(I)c1,IC50,Coxsackievirus B3,5.7 µM
N#Cc1cc([N+](=O)[O-])ccc1Oc1ccc(C(N)=O)cc1,IC50,Coxsackievirus B3,> 353 µM
N#Cc1cc([N+](=O)[O-])ccc1Oc1ccc([N+](=O)[O-])cc1Cl,IC50,Coxsackievirus B3,39 µM
N#Cc1ccc(Oc2ccc([N+](=O)[O-])cc2C#N)cc1,IC50,Coxsackievirus B3,4.1 µM
N#Cc1cc([N+](=O)[O-])ccc1Oc1ccc(Br)cc1Br,IC50,Coxsackievirus B3,6.2 µM
N#Cc1cc([N+](=O)[O-])ccc1Oc1cccc(NC(N)=O)c1,IC50,Coxsackievirus B3,> 335 µM
N#Cc1cc([N+](=O)[O-])ccc1Oc1ccc(Br)cc1Cl,IC50,Coxsackievirus B3,3.7 µM
COc1ccc(Oc2ccc([N+](=O)[O-])cc2C#N)cc1,IC50,Coxsackievirus B3,46 µM
N#Cc1cc([N+](=O)[O-])ccc1Oc1ccc(Cl)c(Cl)c1Cl,IC50,Coxsackievirus B3,> 146 µM
Cc1cc(C)cc(Oc2ccc([N+](=O)[O-])cc2C#N)c1,IC50,Coxsackievirus B3,> 324 µM
N#Cc1cc([N+](=O)[O-])ccc1Oc1ccc(N)cc1,IC50,Coxsackievirus B3,106 µM
CC(=O)Nc1ccc(Oc2ccc([N+](=O)[O-])cc2C#N)cc1,IC50,Coxsackievirus B3,> 336 µM
C[S+]([O-])c1ccc(Oc2ccc([N+](=O)[O-])cc2C#N)cc1 (stereo not given),IC50,Coxsackievirus B3,205 µM
N#Cc1cc([N+](=O)[O-])ccc1Oc1c(Cl)cc(Cl)cc1Cl,IC50,Coxsackievirus B3,72 µM
Cc1ccc(Oc2ccc([N+](=O)[O-])cc2C#N)cc1C,IC50,Coxsackievirus B3,99 µM
N#Cc1ccccc1Oc1ccc([N+](=O)[O-])cc1C#N,IC50,Coxsackievirus B3,11 µM
Cc1cccc(Oc2ccc([N+](=O)[O-])cc2C#N)c1,Activity,Coxsackievirus B1,8.9 µM
same,Activity,Coxsackievirus B6,22 µM
same,Activity,Echovirus E11,>393 µM
same,Activity,Coxsackievirus A24,19 µM
same,Activity,Echovirus E9,>393 µM
same,Activity,enterovirus D68,76 µM
same,Activity,Coxsackievirus B2,11 µM
same,Activity,Coxsackievirus B4,22 µM
same,IC50,Coxsackievirus B3,6.4 µM
same,Activity,Coxsackievirus B5,13 µM
N#Cc1cc([N+](=O)[O-])ccc1Oc1ccc([N+](=O)[O-])cc1,Activity,Echovirus E11,>350 µM
same,Activity,Coxsackievirus A24,>350 µM
same,Activity,Echovirus E9,>350 µM
same,Activity,enterovirus D68,>350 µM
same,IC50,Coxsackievirus B3,3.3 µM
COc1ccccc1Oc1ccc([N+](=O)[O-])cc1C#N,IC50,Coxsackievirus B3,54 µM
N#Cc1cc([N+](=O)[O-])ccc1Oc1ccc(I)cc1,IC50,Coxsackievirus B3,5.7 µM
Cc1ccc(Oc2ccc([N+](=O)[O-])cc2C#N)cc1,IC50,Coxsackievirus B3,6.2 µM
Cc1cc(Oc2ccc([N+](=O)[O-])cc2C#N)ccc1[N+](=O)[O-],IC50,Coxsackievirus B3,11 µM
CC(C)c1cccc(Oc2ccc([N+](=O)[O-])cc2C#N)c1,IC50,Coxsackievirus B3,40 µM
N#Cc1cccc(Oc2ccc([N+](=O)[O-])cc2C#N)c1,IC50,Coxsackievirus B3,7.4 µM
CC(=O)c1ccc(Oc2ccc([N+](=O)[O-])cc2C#N)cc1,IC50,Coxsackievirus B3,35 µM
Cc1cc(Cl)ccc1Oc1ccc([N+](=O)[O-])cc1C#N,IC50,Coxsackievirus B3,11 µM
Cc1ccccc1Oc1ccc([N+](=O)[O-])cc1C#N,IC50,Coxsackievirus B3,57 µM
CN(C)c1cccc(Oc2ccc([N+](=O)[O-])cc2C#N)c1,IC50,Coxsackievirus B3,31 µM
N#Cc1cc([N+](=O)[O-])ccc1Oc1ccc(Cl)cc1N,IC50,Coxsackievirus B3,> 53 µM
N#Cc1cc([N+](=O)[O-])ccc1Oc1ccccc1,Activity,Coxsackievirus B1,6.9 µM
same,Activity,Coxsackievirus B6,19 µM
same,Activity,Echovirus E11,>416 µM
same,Activity,Coxsackievirus A24,>240 µM
same,Activity,Echovirus E9,>416 µM
same,Activity,enterovirus D68,>416 µM
same,Activity,Coxsackievirus B2,17 µM
same,Activity,Coxsackievirus B4,26 µM
same,IC50,Coxsackievirus B3,8.7 µM
same,Activity,Coxsackievirus B5,10 µM
CCc1cc(Oc2ccc([N+](=O)[O-])cc2C#N)ccc1Cl,IC50,Coxsackievirus B3,> 330 µM
N#Cc1cc([N+](=O)[O-])ccc1Oc1cccc(Cl)c1Cl,Activity,Coxsackievirus B1,3.3 µM
same,Activity,Coxsackievirus B6,10 µM
same,Activity,Echovirus E11,>323 µM
same,Activity,Coxsackievirus A24,>309 µM
same,Activity,Echovirus E9,>323 µM
same,Activity,enterovirus D68,>323 µM
same,Activity,Coxsackievirus B2,8.6 µM
same,Activity,Coxsackievirus B4,17 µM
same,IC50,Coxsackievirus B3,4.9 µM
same,Activity,Coxsackievirus B5,4.8 µM
N#Cc1cc([N+](=O)[O-])ccc1Oc1cccc(Br)c1,IC50,Coxsackievirus B3,5 µM
CC(C)(C)c1ccc(Oc2ccc([N+](=O)[O-])cc2C#N)cc1,IC50,Coxsackievirus B3,> 338 µM
N#Cc1cc([N+](=O)[O-])ccc1Oc1ccc(N)c([N+](=O)[O-])c1,IC50,Coxsackievirus B3,10 µM
N#Cc1cc([N+](=O)[O-])ccc1Oc1cc(Cl)cc(Cl)c1,IC50,Coxsackievirus B3,> 81 µM
N#Cc1cc([N+](=O)[O-])ccc1Oc1ccc(C(=O)O)cc1,IC50,Coxsackievirus B3,> 352 µM
N#Cc1cc([N+](=O)[O-])ccc1Oc1cccc(C(=O)O)c1,IC50,Coxsackievirus B3,> 352 µM
N#Cc1cc([N+](=O)[O-])ccc1Oc1cc(Cl)c(Cl)cc1Cl,IC50,Coxsackievirus B3,59 µM
N#Cc1cc([N+](=O)[O-])ccc1Oc1ccc(Cl)c(Cl)c1,Activity,Coxsackievirus B1,15 µM
same,Activity,Coxsackievirus B6,12 µM
same,Activity,Echovirus E11,6.7 µM
same,Activity,Coxsackievirus A24,1.8 µM
same,Activity,Echovirus E9,>324 µM
same,Activity,enterovirus D68,12 µM
same,Activity,Coxsackievirus B2,15 µM
same,Activity,Coxsackievirus B4,17 µM
same,IC50,Coxsackievirus B3,6.5 µM
same,Activity,Coxsackievirus B5,18 µM
N#Cc1cc([N+](=O)[O-])ccc1Oc1ccc(Cl)cc1Br,IC50,Coxsackievirus B3,3.7 µM
N#Cc1cc([N+](=O)[O-])ccc1Oc1ccc(Br)c(Cl)c1,IC50,Coxsackievirus B3,6.7 µM
CC(=O)Nc1cccc(Oc2ccc([N+](=O)[O-])cc2C#N)c1,IC50,Coxsackievirus B3,121 µM
Cc1cc(Oc2ccc([N+](=O)[O-])cc2C#N)ccc1Cl,Activity,Coxsackievirus B1,4.8 µM
same,Activity,Coxsackievirus B6,>346 µM
same,Activity,Echovirus E11,>346 µM
same,Activity,Coxsackievirus A24,234 µM
same,Activity,Echovirus E9,>346 µM
same,Activity,enterovirus D68,>346 µM
same,Activity,Coxsackievirus B2,5.2 µM
same,Activity,Coxsackievirus B4,>346 µM
same,IC50,Coxsackievirus B3,2 µM
same,Activity,Coxsackievirus B5,2.1 µM
N#Cc1cc([N+](=O)[O-])ccc1Oc1ccccc1Br,IC50,Coxsackievirus B3,> 143 µM
N#Cc1cc([N+](=O)[O-])ccc1Oc1ccccc1Cl,Activity,Coxsackievirus B1,5.6 µM
same,Activity,Coxsackievirus B6,8.1 µM
same,Activity,Echovirus E11,35 µM
same,Activity,Coxsackievirus A24,23 µM
same,Activity,Echovirus E9,35 µM
same,Activity,enterovirus D68,22 µM
same,Activity,Coxsackievirus B2,6.2 µM
same,Activity,Coxsackievirus B4,14 µM
same,IC50,Coxsackievirus B3,6.9 µM
same,Activity,Coxsackievirus B5,3.1 µM
N#Cc1cc([N+](=O)[O-])ccc1Oc1ccc(CO)cc1,IC50,Coxsackievirus B3,121 µM
N#Cc1cc([N+](=O)[O-])ccc1Oc1cccc(Cl)c1,IC50,Coxsackievirus B3,4.9 µM
CC(=O)c1cccc(Oc2ccc([N+](=O)[O-])cc2C#N)c1,IC50,Coxsackievirus B3,57 µM
N#Cc1cc([N+](=O)[O-])ccc1Oc1cccc(NC(N)=S)c1,IC50,Coxsackievirus B3,234 µM
N#Cc1cc([N+](=O)[O-])ccc1Oc1ccc(Cl)cc1,Activity,Echovirus E11,>364 µM
same,Activity,Echovirus E9,>364 µM
same,Activity,enterovirus D68,>364 µM
same,IC50,Coxsackievirus B3,5 µM
CSc1ccc(Oc2ccc([N+](=O)[O-])cc2C#N)cc1,IC50,Coxsackievirus B3,93 µM
